Measured values as given in ChEMBL document CHEMBL1255292, “New active drugs against liver stages of Plasmodium predicted by molecular topology” (Antimicrob Agents Chemother, 2008).

How the values were obtained:
Plasmodium yoelii yoelii = assay: Antimicrobial activity against Plasmodium yoelii 265 liver infected in mammalian hepatocytes after 48 hrs; assay type: functional, organism-based; settings: Plasmodium yoelii, 265, Hepatocyte
[1] = Cytotoxicity against Hepatocyte cells assessed as cell viability by MTT assay; assay type: cell-based; settings: hepatocytes; read-out: TC50 (the source's name)
Procedure, shortened: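 MTT assay in mouse hepatocyte cultures prepared as for infection. Drugs at eight concentrations from 6.4 x 10–3 to 100 µM, triplicate wells. MTT 0.5 mg/ml (final) added for 4 h at 37°C, cells taken up in ethanol/DMSO 50/50, absorbance 550 nm with 620 nm reference. Viability expressed as percent of drug-free controls; TC50 by linear regression.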

[2] = Selectivity index, ratio of TC50 for hepatocytes to IC50 for Plasmodium yoelii; set-up: species or system Hepatocyte
Procedure, shortened: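 SI calculated as hepatocyte TC50 (MTT, mouse hepatocytes) divided by liver-stage IC50 against P. yoelii yoelii, both measured in this work.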

Plasmodium falciparum = assay: Antimicrobial activity against Plasmodium falciparum NF54 schizonts in mammalian hepatocytes after 96 hrs; assay type: functional, organism-based; settings: NF54, Hepatocyte
Procedure, shortened: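 Primary hepatocytes isolated by collagenase perfusion, 10^5 cells per chamber-slide well, held 24 h at 37°C, 4% CO2, then infected with 9 x 10^4 NF54 sporozoites dissected from salivary glands of infected Anopheles stephensi. Drugs added at infection to duplicate cultures, seven concentrations from 1 x 10^-6 to 30 µM, renewed daily. Methanol-fixed; HSPi72 serum with FITC anti-mouse IgG; schizonts counted; IC50 by linear regression.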

Row | Compound | IC50 (Plasmodium yoelii yoelii) [nM] | CC50 [1] [µM] | Selectivity Index [2] | IC50 (Plasmodium falciparum) [pM]
1 | CC(C)(C)NC(=O)[C@@H]1CN(Cc2cccnc2)CCN1C[C@@H](O)C[C@@H](Cc1ccccc1)C(=O)N[C@H]1c2ccccc2C[C@H]1O | 5000 | 8.77 | – | –
2 | O=C1C(O)=C([C@H]2CC[C@H](c3ccc(Cl)cc3)CC2)C(=O)c2ccccc21 [ATOVAQUONE] | 57 | 16.5 | 289 | –
3 | CC(C)Nc1cccnc1N1CCN(C(=O)c2cc3cc(NS(C)(=O)=O)ccc3[nH]2)CC1 [DELAVIRDINE] | 0.846 | > 100 | >118000 | –
4 | CC(CCc1ccc(O)cc1)NCCc1ccc(O)c(O)c1 (stereo unspecified) [DOBUTAMINE] | 3.7 | > 100 | >27000 | –
5 | CC[C@H](C)[C@H](NC(=O)[C@H]([C@@H](C)CC)N(C)C(C)=O)C(=O)N[C@H](C(=O)N[C@@H](CC(C)C)C(=O)[C@@]1(C)CO1)[C@@H](C)O [EPOXOMYCIN] | 3950 | 47.3 | 11.97 | –
6 | COC(=O)Nc1nc2cc(Sc3ccccc3)ccc2[nH]1 [FENBENDAZOLE] | 30000 | > 100 | >3.33 | –
7 | C=CC(C)(C)c1cc(/C=C/C(=O)c2ccc(O)cc2)c(OC)cc1O [LICOAGROCHACONE A] | 0.927 | 63.4 | 68300 | –
8 | COCC(=O)O[C@]1(CCN(C)CCCc2nc3ccccc3[nH]2)CCc2cc(F)ccc2[C@@H]1C(C)C [MIBEFRADIL] | 0.873 | 67.9 | 77000 | –
9 | Clc1ccc(COC(Cn2ccnc2)c2ccc(Cl)cc2Cl)c(Cl)c1 (stereo unspecified) [MICONAZOLE] | 2.03 | 70.4 | 34700 | –
10 | CC[C@@]1([C@@H]2O[C@@H]([C@H]3O[C@@](O)(CO)[C@H](C)C[C@@H]3C)C[C@@H]2C)CC[C@H]([C@]2(C)CC[C@]3(C[C@H](O)[C@@H](C)[C@@H]([C@@H](C)[C@@H](OC)[C@H](C)C(=O)O)O3)O2)O1 [MONENSIN] | < 0.001 | > 32 | >32000000 | < 1
11 | CO[C@@H]1C[C@@H](C[C@H]2CC[C@H](C)[C@H]([C@@H](C)C(=O)O)O2)O[C@]2(O[C@](C)([C@H]3CC[C@@](C)([C@@H]4O[C@@H]([C@H]5O[C@@](O)(CO)[C@H](C)C[C@@H]5C)C[C@@H]4C)O3)C[C@H]2C)[C@@H]1C [NIGERICIN] | < 0.001 | 13.2 | >13200000 | < 1
12 | CC(Cc1ccc(O)c(O)c1)C(C)Cc1ccc(O)c(O)c1 (stereo unspecified) [NORDIHYDROGUAIARETIC ACID] | 30000 | > 100 | >3.33 | –
13 | COc1cc(NC(C)CCCN)c2ncccc2c1 (stereo unspecified) [PRIMAQUINE] | – | 12.5 | – | –
14 | CCN(CC)CCCC(C)Nc1c2ccc(Cl)cc2nc2ccc(OC)cc12 (stereo unspecified) [QUINACRINE] | 30000 | > 11.6 | >0.38 | –
15 | CC(N)C12CC3CC(CC(C3)C1)C2 (stereo unspecified) [RIMANTADINE] | 35.6 | > 100 | >3.33 | –
16 | CC(C)c1nc(CN(C)C(=O)N[C@H](C(=O)N[C@@H](Cc2ccccc2)C[C@H](O)[C@H](Cc2ccccc2)NC(=O)OCc2cncs2)C(C)C)cs1 [RITONAVIR] | 34.2 | – | – | –
17 | CCOC(=O)NC(=S)Nc1ccccc1NC(=S)NC(=O)OCC [THIOPHANATE] | 30000 | > 100 | >3.33 | –
18 | CC[C@]1(O)C[C@@H]2CN(CCc3c([nH]c4ccccc34)[C@@](C(=O)OC)(c3cc4c(cc3OC)N(C)[C@H]3[C@@](O)(C(=O)OC)[C@H](OC(C)=O)[C@]5(CC)C=CCN6CC[C@]43[C@@H]65)C2)C1 [VINBLASTINE] | 7950 | 54.5 | 6.85 | –
